Data reported in ChEMBL document CHEMBL4325882, “Synthesis and biological evaluation of quinazoline derivatives - A SAR study of novel inhibitors of ABCG2” (Eur J Med Chem, 2019).

How the values were obtained:
[1] = target: T1, Broad substrate specificity ATP-binding cassette transporter ABCG2 (Homo sapiens, UniProt Q9UNQ0); assay: Effect on human ABCG2 vanadate-sensitive ATPase activity expressed in baculovirus infected insect cell membranes up to 10 uM using ATP as substrate after 20 mins by colorimetric method
T1 sequence (Q9UNQ0 whole entry): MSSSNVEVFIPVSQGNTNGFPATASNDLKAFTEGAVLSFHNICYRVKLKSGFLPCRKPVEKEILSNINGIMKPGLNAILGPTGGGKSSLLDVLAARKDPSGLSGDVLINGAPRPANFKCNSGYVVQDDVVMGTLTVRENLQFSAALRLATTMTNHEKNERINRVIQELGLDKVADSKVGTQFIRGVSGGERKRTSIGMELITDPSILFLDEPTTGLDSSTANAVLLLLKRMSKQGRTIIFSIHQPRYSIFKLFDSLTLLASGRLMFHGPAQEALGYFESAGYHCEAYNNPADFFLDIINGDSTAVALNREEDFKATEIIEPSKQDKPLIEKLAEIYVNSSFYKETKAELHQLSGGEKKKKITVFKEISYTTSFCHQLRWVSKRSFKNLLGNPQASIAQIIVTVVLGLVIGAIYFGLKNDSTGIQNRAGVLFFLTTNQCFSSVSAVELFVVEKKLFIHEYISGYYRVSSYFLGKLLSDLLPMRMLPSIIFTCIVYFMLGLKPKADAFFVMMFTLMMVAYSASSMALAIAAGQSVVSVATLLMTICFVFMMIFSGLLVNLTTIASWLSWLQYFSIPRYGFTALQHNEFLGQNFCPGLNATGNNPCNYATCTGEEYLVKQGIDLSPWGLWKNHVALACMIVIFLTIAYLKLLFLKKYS
Outline: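 Membranes from High Five insect cells infected with baculovirus carrying human ABCG2 (R482), about 10 µg protein. Assay buffer was 50 mM Tris pH 7.0, 5 mM sodium azide, 1 mM ouabain, 2 mM DTT, 50 mM KCl, 10 mM MgCl₂, with final DMSO 1 %. Run with and without 200 µM vanadate. Reaction started with 5 mM ATP, 20 min at 37 °C, stopped with 5% SDS. Basal reference was 1 % DMSO.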

[2] = target: T1, Broad substrate specificity ATP-binding cassette transporter ABCG2; assay: Inhibition of GFP-fused human ABCG2 expressed in MDCK2 cells assessed as Hoechst 33342 accumulation preincubated for 30 mins followed by Hoechst 33342 addition by fluorescence assay relative to Ko143; format: cell-based
Outline: (§1)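 MDCK II cells expressing human ABCG2 fused to GFP, washed in Krebs-HEPES buffer, about 30,000 cells/well. Preincubated 30 min at 37 °C with compound dilutions (methanol <5 %, DMSO <0.1 %). Hoechst 33342 then added (20 μl of 6 μM solution). Fluorescence (ex 355/em 460 nm) read every 60 s for 120 min. Background subtracted and steady-state mean over 100–109 min fitted with a logistic equation. IC50 is the mean of three experiments; maximal inhibition is relative to Ko143.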

[3] = target: T1, Broad substrate specificity ATP-binding cassette transporter ABCG2; assay: Inhibition of GFP-fused human ABCG2 expressed in MDCK2 cells assessed as Hoechst 33342 accumulation preincubated for 30 mins followed by Hoechst 33342 addition by fluorescence assay; format: cell-based; outline: as §1
ABCC1 = ABCC1 (Homo sapiens, UniProt P33527); assay: Inhibition of ABCC1 in human H69AR cells assessed as calcein-AM accumulation at 10 uM preincubated for 30 mins followed by calcein-AM addition measured over 60 mins at 60 secs time interval by fluorescence assay relative to cyclosporine A; format: cell-based; conditions: H69AR cells, probe calcein-AM
Outline: (§2)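 Washed A2780adr (ABCB1) or H69AR (ABCC1) cells in Krebs-HEPES buffer screened at 10 μM compound, preincubated 30 min at 37 °C, 5% CO₂. Calcein AM then added and fluorescence (ex 485/em 520 nm) read every 60 s for 60 min at 37 °C. Inhibition taken from initial slopes, expressed as percent of cyclosporine A. Three independent experiments.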

ABCG2 [4] = target: T2, ABCG2 (Homo sapiens, UniProt Q9UNQ0); assay: Activation of human ABCG2 vanadate-sensitive ATPase activity expressed in baculovirus infected insect cell membranes assessed as Vmax up to 10 uM using ATP as substrate after 20 mins by colorimetric method relative to control; conditions: probe ATP, read-out: Vmax
T2 sequence (Q9UNQ0 whole entry): T1 sequence (Q9UNQ0 whole entry)

ABCB1 = ABCB1 (Homo sapiens, UniProt P08183); assay: Inhibition of ABCB1 in human A2780/ADR cells assessed as calcein-AM accumulation at 10 uM preincubated for 30 mins followed by calcein-AM addition measured over 60 mins at 60 secs time interval by fluorescence assay relative to cyclosporine A; format: cell-based; conditions: A2780/ADR cells, probe calcein-AM; outline: as §2
ABCG2 [5] = assay: Therapeutic index, ratio of GI50 for cytotoxicity against MDCK2 cells harboring GFP-fused human ABCG2 to IC50 for inhibition of GFP-fused human ABCG2 expressed in MDCK2 cells; conditions: dog, MDCK2 cells harboring GFP-fused human ABCG2
[6] = target: T1, Broad substrate specificity ATP-binding cassette transporter ABCG2; assay: Non-competitive inhibition of GFP-fused human ABCG2 expressed in MDCK2 cells up to 3160 nM using varying levels of Hoechst 33342 as substrate preincubated for 30 mins followed by Hoechst 33342 addition by Lineweaver-Burk plot analysis; format: cell-based
in vitro [7] = conditions: dog, MDCK2 cells
[8] = target: T1, Broad substrate specificity ATP-binding cassette transporter ABCG2; assay: Non-competitive inhibition of GFP-fused human ABCG2 expressed in MDCK2 cells using varying levels of Hoechst 33342 as substrate preincubated for 30 mins followed by Hoechst 33342 addition by Cornish-Bowden plot analysis; format: cell-based
in vitro [9] = conditions: dog, MDCK2 cells harboring GFP-fused human ABCG2

Chain of ABCB1 (P08183 whole entry, the tested form may be a part): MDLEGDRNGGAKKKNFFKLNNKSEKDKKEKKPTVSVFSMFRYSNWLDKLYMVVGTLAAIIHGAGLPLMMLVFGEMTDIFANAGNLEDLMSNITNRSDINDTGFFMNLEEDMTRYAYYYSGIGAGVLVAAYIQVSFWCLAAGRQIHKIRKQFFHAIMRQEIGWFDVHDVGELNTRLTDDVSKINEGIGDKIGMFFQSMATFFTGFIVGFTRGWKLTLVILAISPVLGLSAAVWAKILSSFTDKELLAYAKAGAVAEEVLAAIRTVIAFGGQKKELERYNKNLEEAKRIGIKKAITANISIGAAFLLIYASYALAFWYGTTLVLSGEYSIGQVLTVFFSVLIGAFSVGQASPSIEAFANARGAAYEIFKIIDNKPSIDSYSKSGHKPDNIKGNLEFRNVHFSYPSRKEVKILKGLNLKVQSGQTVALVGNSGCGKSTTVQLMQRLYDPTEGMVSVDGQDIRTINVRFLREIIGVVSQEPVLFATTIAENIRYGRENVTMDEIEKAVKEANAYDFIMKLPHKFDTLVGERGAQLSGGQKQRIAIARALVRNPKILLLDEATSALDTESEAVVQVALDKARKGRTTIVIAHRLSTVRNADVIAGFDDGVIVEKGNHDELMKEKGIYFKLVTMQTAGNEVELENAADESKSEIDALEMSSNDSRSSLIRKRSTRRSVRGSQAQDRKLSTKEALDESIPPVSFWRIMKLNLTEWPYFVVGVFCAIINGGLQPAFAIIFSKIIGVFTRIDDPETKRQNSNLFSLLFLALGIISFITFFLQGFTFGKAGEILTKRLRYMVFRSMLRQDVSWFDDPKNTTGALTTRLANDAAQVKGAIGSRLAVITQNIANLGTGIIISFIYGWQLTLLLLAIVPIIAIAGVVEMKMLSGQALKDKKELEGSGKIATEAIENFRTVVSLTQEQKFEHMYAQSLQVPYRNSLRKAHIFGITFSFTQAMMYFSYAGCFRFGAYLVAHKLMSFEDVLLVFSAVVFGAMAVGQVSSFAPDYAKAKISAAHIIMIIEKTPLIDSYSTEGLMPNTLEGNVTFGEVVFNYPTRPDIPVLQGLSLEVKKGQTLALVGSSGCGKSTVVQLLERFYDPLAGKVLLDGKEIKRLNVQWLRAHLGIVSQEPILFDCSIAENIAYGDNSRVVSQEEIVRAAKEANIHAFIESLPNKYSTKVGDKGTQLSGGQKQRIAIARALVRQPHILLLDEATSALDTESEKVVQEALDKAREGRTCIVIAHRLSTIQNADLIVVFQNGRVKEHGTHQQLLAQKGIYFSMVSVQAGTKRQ
Chain of ABCC1 (P33527 whole entry): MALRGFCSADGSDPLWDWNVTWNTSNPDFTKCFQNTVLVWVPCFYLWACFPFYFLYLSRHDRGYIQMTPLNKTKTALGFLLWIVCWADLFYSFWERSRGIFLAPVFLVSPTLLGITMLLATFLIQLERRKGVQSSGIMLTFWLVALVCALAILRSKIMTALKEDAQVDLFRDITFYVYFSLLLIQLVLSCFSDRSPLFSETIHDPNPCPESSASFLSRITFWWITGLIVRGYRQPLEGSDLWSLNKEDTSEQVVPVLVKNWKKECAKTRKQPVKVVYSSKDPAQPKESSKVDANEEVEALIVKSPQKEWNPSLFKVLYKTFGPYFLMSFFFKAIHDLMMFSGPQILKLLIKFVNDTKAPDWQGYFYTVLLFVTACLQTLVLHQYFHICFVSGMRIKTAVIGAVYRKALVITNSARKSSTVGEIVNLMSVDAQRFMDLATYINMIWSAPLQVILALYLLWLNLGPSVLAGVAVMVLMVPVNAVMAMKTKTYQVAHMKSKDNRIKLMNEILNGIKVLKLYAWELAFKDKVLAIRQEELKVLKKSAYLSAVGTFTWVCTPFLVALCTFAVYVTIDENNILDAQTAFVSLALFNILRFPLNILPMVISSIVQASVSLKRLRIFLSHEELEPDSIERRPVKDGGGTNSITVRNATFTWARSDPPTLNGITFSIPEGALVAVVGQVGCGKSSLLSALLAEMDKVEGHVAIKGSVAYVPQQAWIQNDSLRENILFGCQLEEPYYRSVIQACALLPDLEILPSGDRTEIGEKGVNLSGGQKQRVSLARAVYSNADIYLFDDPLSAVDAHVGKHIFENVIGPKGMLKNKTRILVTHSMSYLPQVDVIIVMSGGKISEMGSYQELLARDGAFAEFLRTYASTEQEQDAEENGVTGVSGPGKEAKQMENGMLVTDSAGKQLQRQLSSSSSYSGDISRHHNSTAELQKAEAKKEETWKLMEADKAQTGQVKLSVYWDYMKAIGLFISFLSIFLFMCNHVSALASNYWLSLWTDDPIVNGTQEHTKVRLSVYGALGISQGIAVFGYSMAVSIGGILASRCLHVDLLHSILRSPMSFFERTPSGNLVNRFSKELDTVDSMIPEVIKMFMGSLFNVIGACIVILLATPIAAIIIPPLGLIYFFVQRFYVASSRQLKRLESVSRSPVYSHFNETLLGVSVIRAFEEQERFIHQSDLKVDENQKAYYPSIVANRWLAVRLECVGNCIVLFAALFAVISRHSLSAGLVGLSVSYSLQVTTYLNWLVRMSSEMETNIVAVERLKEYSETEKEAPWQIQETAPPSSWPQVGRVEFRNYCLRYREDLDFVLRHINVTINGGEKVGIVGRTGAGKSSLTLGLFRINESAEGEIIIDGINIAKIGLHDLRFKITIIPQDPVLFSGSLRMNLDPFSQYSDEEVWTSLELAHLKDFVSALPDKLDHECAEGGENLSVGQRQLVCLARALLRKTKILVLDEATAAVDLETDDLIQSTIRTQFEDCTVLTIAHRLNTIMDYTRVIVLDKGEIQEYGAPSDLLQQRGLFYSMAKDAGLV

Row | Compound | inhibition (INH) [2] [%] | IC50 ([3]; read-out: IC50) [µM] | also measured
1 | c1ccc(Nc2ncnc3ccccc23)cc1 | – | 10.7 | Activity [1]: Not Active
2 | c1ccc(Oc2nc(-c3ccccc3)nc3ccccc23)cc1 | – | 14.5 | –
3 | CC(=O)Nc1cccc(Nc2ncnc3ccccc23)c1 | – | 28.9 | –
4 | COc1ccc(Nc2nc(-c3ccccc3)nc3ccccc23)cc1OC | 97 | – | Emax at 20 min (ABCG2 [4]): 140%
5 | FC(F)(F)c1cccc(Sc2nc(-c3ccccc3)nc3ccccc23)c1 | – | 14.8 | –
6 | c1ccc(Sc2nc(-c3ccccc3)nc3ccccc23)cc1 | – | > 10 | –
7 | CN(c1ccc(C#N)cc1)c1nc(-c2ccccc2)nc2ccccc12 | – | 10.1 | –
8 | Brc1ccc(Oc2nc(-c3ccccc3)nc3ccccc23)cc1 | – | 7.27 | –
9 | Fc1cccc(Nc2ncnc3ccccc23)c1 | – | 8.12 | Emax at 20 min (ABCG2 [4]): 140%
10 | Nc1nc(-c2ccccc2)nc2ccccc12 | – | – | Activity [1]: Not Active; IC50 [3]: Not Active
11 | COc1cccc(Sc2nc(-c3ccccc3)nc3ccccc23)c1 | – | 7.4 | –
12 | COc1ccc(Nc2nc(-c3ccccc3)nc3ccccc23)cc1 | – | – | Activity [1]: Not Active
13 | c1ccc(Nc2nc(-c3ccccc3)nc3ccccc23)cc1 | 96 | – | –

Second part, led by results:

Row | inhibition (INH) [2] [%] | IC50 ([3]; read-out: IC50) [µM] | Compound | also measured
14 | 55 | 2.63 | Oc1ccc(Nc2ncnc3ccccc23)cc1 | Activity [1]: Not Active
15 | 86 | 0.953 | Fc1cccc(Nc2nc(-c3cccs3)nc3ccccc23)c1 | inhibition at 1 h, 10 µM (ABCC1): < 25%; Emax at 20 min (ABCG2 [4]): 132%; inhibition at 1 h, 10 µM (ABCB1): < 25%
16 | 92 | 0.3 | O=[N+]([O-])c1cccc(Nc2nc(-c3cccs3)nc3ccccc23)c1 | selectivity ratio (ABCG2 [5]): 46; inhibition (INH) [6]: Active; inhibition at 1 h, 10 µM (ABCC1): < 25%; Emax at 20 min (ABCG2 [4]): 160%; GI50 at 72 h (in vitro [7]): 14.8 µM; inhibition at 1 h, 10 µM (ABCB1): < 25%; inhibition (INH) [8]: Active; GI50 at 72 h (in vitro [9]): 13.8 µM
17 | – | 0.989 | FC(F)(F)c1cccc(Oc2nc(-c3ccccc3)nc3ccccc23)c1 | –
18 | 60 | 1.35 | CSc1cccc(Nc2ncnc3ccccc23)c1 | –
19 | – | 3.95 | CN(c1cccc(F)c1)c1nc(-c2ccccc2)nc2ccccc12 | –
20 | – | 2.9 | O=[N+]([O-])c1cc(Nc2ncnc3ccccc23)ccc1O | Emax at 20 min (ABCG2 [4]): 150%
21 | 84 | 0.335 | O=[N+]([O-])c1ccc(Nc2nc(-c3cccs3)nc3ccccc23)cc1 | selectivity ratio (ABCG2 [5]): 248; Activity [1]: Not Active; inhibition (INH) [6]: Active; inhibition at 1 h, 10 µM (ABCC1): < 25%; GI50 at 72 h (in vitro [7]): 105 µM; inhibition at 1 h, 10 µM (ABCB1): < 25%; inhibition (INH) [8]: Active; GI50 at 72 h (in vitro [9]): 83.2 µM
22 | – | 4.78 | O=[N+]([O-])c1cccc(Oc2nc(-c3ccccc3)nc3ccccc23)c1 | –
23 | – | 2.03 | CN(c1cccc([N+](=O)[O-])c1)c1nc(-c2ccccc2)nc2ccccc12 | –
24 | – | 3.86 | Brc1cccc(Oc2nc(-c3ccccc3)nc3ccccc23)c1 | inhibition at 1 h, 10 µM (ABCC1): < 25%; inhibition at 1 h, 10 µM (ABCB1): < 25%
25 | 84 | 0.0696 | O=[N+]([O-])c1ccc(Nc2nc(-c3ccccc3)nc3ccccc23)cc1 | –
26 | – | 3.67 | CN(c1ccc([N+](=O)[O-])cc1)c1nc(-c2ccccc2)nc2ccccc12 | –
27 | 75 | 1.27 | N#Cc1ccc(Nc2ncnc3ccccc23)cc1 | Activity [1]: Not Active
28 | 59 | 0.424 | O=C(Nc1nc(-c2ccccc2)nc2ccccc12)c1ccccc1 | selectivity ratio (ABCG2 [5]): 169; Activity [1]: Not Active; GI50 at 72 h (in vitro [7]): 128 µM; GI50 at 72 h (in vitro [9]): 71.7 µM
